# From ChEMBL document CHEMBL2046347, “Structure-activity relationships in human Toll-like receptor 2-specific monoacyl lipopeptides” (J Med Chem, 2012)
# The source made the active and inactive calls. The rule behind the calls is not given here.
# What was measured:
# Type in all cases: functional, cell-based
# [1] = target: Toll-like receptor 2 (Mus musculus) (UniProt Q9QUN7); experiment: Agonist activity at mouse TLR2 expressed in HEK293 cells assessed as NFkappaB translocation after 12 hrs by secretory alkaline phosphatase reporter gene assay
# In short: (§1)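 HEK293 cells stably carrying human or murine TLR2 plus an NF-κB-driven secreted alkaline phosphatase reporter, kept in selection medium with zeocin and normocin. Seeded at ~10⁵ cells/mL and grown to confluency, then exposed to serially diluted compounds for 12 h. Secreted phosphatase in supernatant read colorimetrically at 620 nm with an alkaline phosphatase-specific chromogen in detection medium.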
# [2] = target: Toll-like receptor 2 (Homo sapiens) (UniProt O60603); experiment: Agonist activity at human TLR2 expressed in HEK293 cells assessed as NFkappaB translocation at 10 uM after 12 hrs by secretory alkaline phosphatase reporter gene assay
# [3] = target: Toll-like receptor 2 (Homo sapiens) (UniProt O60603); experiment: Antagonistic activity at human TLR2 expressed in HEK293 cells assessed as inhibition of PAM2CS-induced NFkappaB translocation by secretory alkaline phosphatase reporter gene assay
# In short: (§2)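 Reporter HEK293 lines (human or murine TLR2, NF-κB-inducible secreted alkaline phosphatase) plated at ~10⁵ cells/mL. Stimulated with PAM2CS (1 μg/mL) or lipoteichoic acid (1 μg/mL) in the presence of graded test-compound concentrations. Phosphatase activity in supernatant measured spectrophotometrically at 620 nm using a phosphatase-specific chromogen.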
# [4] = target: Toll-like receptor 2 (Mus musculus) (UniProt Q9QUN7); experiment: Antagonistic activity at mouse TLR2 expressed in HEK293 cells assessed as inhibition of PAM2CS-induced NFkappaB translocation by secretory alkaline phosphatase reporter gene assay; in short: as §2
# [5] = target: Toll-like receptor 2 (Homo sapiens) (UniProt O60603); experiment: Antagonistic activity at human TLR2 expressed in HEK293 cells assessed as inhibition of lipoteichoic acid-induced NFkappaB translocation by secretory alkaline phosphatase reporter gene assay; in short: as §2
# [6] = target: Toll-like receptor 2 (Mus musculus) (UniProt Q9QUN7); experiment: Antagonistic activity at mouse TLR2 expressed in HEK293 cells assessed as inhibition of lipoteichoic acid-induced NFkappaB translocation by secretory alkaline phosphatase reporter gene assay; in short: as §2
# [7] = target: Toll-like receptor 2 (Homo sapiens) (UniProt O60603); experiment: Agonist activity at human TLR2 expressed in HEK293 cells assessed as NFkappaB translocation after 12 hrs by secretory alkaline phosphatase reporter gene assay; in short: as §1
# Sequence of Toll-like receptor 2 (Homo sapiens) (O60603 whole entry): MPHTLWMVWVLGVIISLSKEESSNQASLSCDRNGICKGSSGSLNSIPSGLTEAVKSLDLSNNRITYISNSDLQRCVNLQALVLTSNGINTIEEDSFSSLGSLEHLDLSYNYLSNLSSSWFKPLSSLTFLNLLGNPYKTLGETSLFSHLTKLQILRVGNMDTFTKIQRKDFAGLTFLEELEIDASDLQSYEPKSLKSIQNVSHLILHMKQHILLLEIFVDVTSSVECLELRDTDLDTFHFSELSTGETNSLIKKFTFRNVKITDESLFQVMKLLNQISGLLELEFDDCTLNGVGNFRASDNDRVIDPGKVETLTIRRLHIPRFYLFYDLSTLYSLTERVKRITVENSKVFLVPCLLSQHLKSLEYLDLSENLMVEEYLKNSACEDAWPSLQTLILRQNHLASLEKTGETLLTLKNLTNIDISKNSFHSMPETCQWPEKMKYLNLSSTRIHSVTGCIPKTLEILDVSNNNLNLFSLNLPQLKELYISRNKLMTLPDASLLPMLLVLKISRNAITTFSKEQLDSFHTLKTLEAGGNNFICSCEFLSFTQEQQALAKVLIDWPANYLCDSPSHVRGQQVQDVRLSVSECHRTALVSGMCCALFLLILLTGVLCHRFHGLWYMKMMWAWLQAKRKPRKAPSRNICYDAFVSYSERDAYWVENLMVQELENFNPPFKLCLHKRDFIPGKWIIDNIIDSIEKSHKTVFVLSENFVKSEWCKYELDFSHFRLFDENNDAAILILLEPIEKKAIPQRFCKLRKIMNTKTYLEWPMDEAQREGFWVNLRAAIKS
# Sequence of Toll-like receptor 2 (Mus musculus) (Q9QUN7 whole entry): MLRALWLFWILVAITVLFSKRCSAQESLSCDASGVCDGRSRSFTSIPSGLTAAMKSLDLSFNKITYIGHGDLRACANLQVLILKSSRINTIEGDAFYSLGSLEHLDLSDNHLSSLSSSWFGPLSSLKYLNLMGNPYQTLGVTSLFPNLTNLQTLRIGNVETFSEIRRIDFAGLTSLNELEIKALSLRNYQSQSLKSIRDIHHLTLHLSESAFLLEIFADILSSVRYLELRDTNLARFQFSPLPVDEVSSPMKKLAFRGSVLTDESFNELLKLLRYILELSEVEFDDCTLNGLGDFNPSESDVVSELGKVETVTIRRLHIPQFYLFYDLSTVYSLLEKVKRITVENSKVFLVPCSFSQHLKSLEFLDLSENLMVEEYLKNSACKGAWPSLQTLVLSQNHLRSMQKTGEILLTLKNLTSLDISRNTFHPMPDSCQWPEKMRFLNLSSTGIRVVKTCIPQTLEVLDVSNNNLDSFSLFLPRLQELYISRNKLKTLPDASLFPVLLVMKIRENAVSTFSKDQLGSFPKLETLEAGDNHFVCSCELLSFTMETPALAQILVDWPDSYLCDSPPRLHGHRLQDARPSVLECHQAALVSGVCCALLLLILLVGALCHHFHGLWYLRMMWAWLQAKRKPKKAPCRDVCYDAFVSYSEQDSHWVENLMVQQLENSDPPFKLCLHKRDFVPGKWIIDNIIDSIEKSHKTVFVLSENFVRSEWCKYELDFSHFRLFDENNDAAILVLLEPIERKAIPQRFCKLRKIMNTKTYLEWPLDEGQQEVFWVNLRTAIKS
smiles,measurement,setting,value
CCCCCCCCCCCCCCCCCC(=O)OCCSC[C@H](N)C(=O)N[C@@H](CO)C(=O)OC,Activity,[1],inactive
CCCCCCCCCCCCCCCC(=O)OCCSC[C@H](NCC)C(=O)N[C@@H](CO)C(=O)OC,Activity,[2],inactive
COC(=O)[C@H](CO)NC(=O)[C@@H](N)CSCCOC(=O)c1ccc(-c2ccc(-c3ccccc3)cc2)cc1,Activity,[2],inactive
same,inhibition,[3],inactive
same,inhibition,[4],inactive
same,inhibition,[5],inactive
same,inhibition,[6],inactive
CCCCCCCCCCCCCCCC(=O)OCCSC[C@H](N)C(=O)N[C@@H](CO)C(=O)OC,Activity,[1],inactive
CCCCCCCCCCCCCCCC(=O)OCCSC[C@H](N)C(=O)N[C@@H](COC(C)=O)C(=O)OC,Activity,[7],Active
CCCCCCCCCCCCCCNCC(=O)OCCSC[C@H](N)C(=O)N[C@@H](CO)C(=O)OC,Activity,[2],inactive
CCCCCCCCCCCCCCCC(=O)OCCSC[C@H](NC(=O)CCC)C(=O)N[C@@H](CO)C(=O)OC,Activity,[1],inactive
CCCCCCCCCCCCCCCC(=O)OCCSC[C@H](NS(=O)(=O)C(F)(F)F)C(=O)N[C@@H](CO)C(=O)OC,Activity,[7],inactive
CCCCCCCCCCCCCCCC(=O)OCCSC[C@H](NC(=O)CCCCCCC)C(=O)N[C@@H](CO)C(=O)OC,Activity,[1],inactive
CCCCCCCCCCCCCCN(CCCCCCCCCCCCCC)CC(=O)OCCSC[C@H](N)C(=O)N[C@@H](CO)C(=O)OC,Activity,[2],inactive
CCCCCCCCCCCCCCCC(=O)OCCSC[C@H](NCCCCCCCC)C(=O)N[C@@H](CO)C(=O)OC,Activity,[2],inactive
CCCC(=O)OCCSC[C@H](N)C(=O)N[C@@H](CO)C(=O)OC,Activity,[2],inactive
same,inhibition,[3],inactive
same,inhibition,[4],inactive
same,inhibition,[5],inactive
same,inhibition,[6],inactive
CCCCCCCCCCCCCCCC(=O)OCCSC[C@H](NS(C)(=O)=O)C(=O)N[C@@H](CO)C(=O)OC,Activity,[7],inactive
CCCCCCCCCCCCCCCCN[C@@H](CSCCOC(=O)CCCCCCCCCCCCCCC)C(=O)N[C@@H](CO)C(=O)OC,Activity,[2],inactive
CCCCCCCCCCCCCCCC(=O)OCCSC[C@H](NC(C)=O)C(=O)N[C@@H](CO)C(=O)OC,Activity,[1],inactive
CCCCCCCCCCCCCCCC(=O)N[C@@H](CSCCOC(=O)CCCCCCCCCCCCCCC)C(=O)N[C@@H](CO)C(=O)OC,Activity,[2],inactive
CCCCCCCCCCCC(=O)OCCSC[C@H](N)C(=O)N[C@@H](CO)C(=O)OC,Activity,[2],inactive
same,inhibition,[3],inactive
same,inhibition,[4],inactive
same,inhibition,[5],inactive
same,inhibition,[6],inactive
CCCCCCCC(=O)OCCSC[C@H](N)C(=O)N[C@@H](CO)C(=O)OC,Activity,[2],inactive
same,inhibition,[3],inactive
same,inhibition,[4],inactive
same,inhibition,[5],inactive
same,inhibition,[6],inactive
COC(=O)[C@H](CO)NC(=O)[C@@H](N)CSCCOC(=O)c1cccc(-c2ccccc2)c1,Activity,[2],inactive
same,inhibition,[3],inactive
same,inhibition,[4],inactive
same,inhibition,[5],inactive
same,inhibition,[6],inactive
CCCCCCCCCCCCCCCC(=O)OCCSC[C@H](NC(=O)C(Cl)(Cl)Cl)C(=O)N[C@@H](CO)C(=O)OC,Activity,[7],inactive
COC(=O)[C@H](CO)NC(=O)[C@@H](N)CSCCOC(=O)c1ccc(-c2ccccc2)cc1,Activity,[2],inactive
same,inhibition,[3],inactive
same,inhibition,[4],inactive
same,inhibition,[5],inactive
same,inhibition,[6],inactive
CCCCCCCCCCCCCCCC(=O)OCCSC[C@H](NS(=O)(=O)c1ccc(C)cc1)C(=O)N[C@@H](CO)C(=O)OC,Activity,[7],inactive
